In ChEMBL document CHEMBL3102784, “Salicylanilide diethyl phosphates: synthesis, antimicrobial activity and cytotoxicity” (Bioorg Med Chem, 2014):
In brackets after ≈: the same amount, converted by molar mass. Activity calls are given as the source filed them. No cut-off for these calls is given here.

What was measured:
Aspergillus fumigatus [1] = assay: Antifungal activity against Aspergillus fumigatus 231 after 48 hrs by broth microdilution method; assay type: functional; settings: Aspergillus fumigatus, 231, 48 h
Outline: (§1)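 Broth microdilution in RPMI 1640 with glutamine, fluconazole as reference. For yeasts, MIC is ≥80% growth reduction (IC80) versus control. For filamentous fungi, the value is expressed as IC50. Readings at 24 and 48 h.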

Pichia kudriavzevii [2] = assay: Antifungal activity against Candida krusei E28 after 48 hrs by broth microdilution method; assay type: functional; settings: E28, 48 h; outline: as §1
Lichtheimia corymbifera [3] = assay: Antifungal activity against Absidia corymbifera 272 after 48 hrs by broth microdilution method; assay type: functional; settings: Lichtheimia corymbifera, 272, 48 h; outline: as §1
Candida albicans [4] = assay: Antifungal activity against Candida albicans ATCC 44859 after 24 hrs by broth microdilution method; assay type: functional; settings: ATCC 44859, 24 h; outline: as §1
Trichosporon asahii [5] = assay: Antifungal activity against Trichosporon asahii 1188 after 48 hrs by broth microdilution method; assay type: functional; settings: Trichosporon asahii, 1188, 48 h; outline: as §1
Mycobacterium kansasii [6] = assay: Antimycobacterial activity against Mycobacterium kansasii 6509/96 after 21 days; assay type: functional; settings: 6509/96, 504 h
Outline: (§2)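 Micromethod MIC in Šula's semisynthetic medium at 37 °C. Compounds added in DMSO at 1000 down to 0.032 µmol/L. Isoniazid standard in sterile water at 0.5–250 µmol/L. Inocula: H37Rv 10^3, M. avium 10^5, M. kansasii 10^4. Read at 14 and 21 d, plus 7 d for M. kansasii.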

Nakaseomyces glabratus = assay: Antifungal activity against Candida glabrata 20/I at 500 micromol/L after 24 to 48 hrs by broth microdilution method; assay type: functional, organism-based; outline: as §1
Mycobacterium avium [7] = assay: Antimycobacterial activity against isoniazid, rifampicin, ethambutol and ofloxacin-resistant Mycobacterium avium My 330/88 after 14 days; assay type: functional; settings: My 330/88, 336 h; outline: as §2
Trichosporon asahii [8] = assay: Antifungal activity against Trichosporon asahii 1188 after 24 hrs by broth microdilution method; assay type: functional; settings: Trichosporon asahii, 1188, 24 h; outline: as §1
Mycobacterium kansasii [9] = assay: Antimycobacterial activity against Mycobacterium kansasii My 235/80 after 14 days; assay type: functional; settings: My 235/80, 336 h; outline: as §2
Escherichia coli = assay: Antibacterial activity against Escherichia coli CCM 4517 at 500 micromol/L after 24 to 48 hrs by broth microdilution method; assay type: functional, organism-based
Outline: (§3)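 Broth microdilution in Mueller–Hinton broth, compounds dissolved in DMSO, tested over a dilution series from 500 downward. MIC taken as ≥95% growth reduction (IC95) versus drug-free control. Benzylpenicillin comparator. Readings at 24 and 48 h.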

Mycobacterium avium [10] = assay: Antimycobacterial activity against isoniazid, rifampicin, ethambutol and ofloxacin-resistant Mycobacterium avium My 330/88 after 21 days; assay type: functional; settings: My 330/88, 504 h; outline: as §2
Staphylococcus aureus [11] = assay: Antibacterial activity against Staphylococcus aureus CCM 4516/08 after 24 hrs by broth microdilution method; assay type: functional; settings: CCM 4516/08, 24 h; outline: as §3
Pseudomonas aeruginosa = assay: Antibacterial activity against Pseudomonas aeruginosa CCM 1961 at 500 micromol/L after 24 to 48 hrs by broth microdilution method; assay type: functional, organism-based; outline: as §3
Staphylococcus aureus [12] = assay: Antibacterial activity against methicillin-resistant Staphylococcus aureus H 5996/08 after 48 hrs by broth microdilution method; assay type: functional; settings: H 5996/08, 48 h; outline: as §3
Enterococcus sp. = assay: Antibacterial activity against Enterococcus sp. J 14365/08 at 500 micromol/L after 24 to 48 hrs by broth microdilution method; assay type: functional, organism-based; outline: as §3
[13] = test system: Staphylococcus epidermidis; assay: Antibacterial activity against Staphylococcus epidermidis H 6966/08 after 24 hrs by broth microdilution method; assay type: functional; settings: H 6966/08, 24 h; outline: as §3
Mycobacterium kansasii [14] = assay: Antimycobacterial activity against Mycobacterium kansasii 6509/96 after 14 days; assay type: functional; settings: 6509/96, 336 h; outline: as §2
Staphylococcus aureus [15] = assay: Antibacterial activity against methicillin-resistant Staphylococcus aureus H 5996/08 after 24 hrs by broth microdilution method; assay type: functional; settings: H 5996/08, 24 h; outline: as §3
[16] = test system: Trichophyton mentagrophytes; assay: Antifungal activity against Trichophyton mentagrophytes 445 after 120 hrs by broth microdilution method; assay type: functional; settings: Trichophyton mentagrophytes, 445, 120 h
Outline: (§4)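 Filamentous dermatophyte tested by broth microdilution in RPMI 1640 with glutamine, fluconazole as reference. Value expressed as IC50 relative to growth control. Read at 72 and 120 h.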

[17] = test system: Mycobacterium tuberculosis; assay: Antimycobacterial activity against Mycobacterium tuberculosis H37Rv My 331/88 after 14 days; assay type: functional; settings: H37Rv My 331/88, 336 h; outline: as §2
Klebsiella pneumoniae [18] = assay: Antibacterial activity against Klebsiella pneumoniae D 11750/08 at 500 micromol/L after 24 to 48 hrs by broth microdilution method; assay type: functional, organism-based; outline: as §3
Mycobacterium kansasii [19] = assay: Antimycobacterial activity against Mycobacterium kansasii 6509/96 after 7 days; assay type: functional; settings: 6509/96, 168 h; outline: as §2
Lichtheimia corymbifera [20] = assay: Antifungal activity against Absidia corymbifera 272 after 24 hrs by broth microdilution method; assay type: functional; settings: Lichtheimia corymbifera, 272, 24 h; outline: as §1
Candida tropicalis = assay: Antifungal activity against Candida tropicalis 156 at 500 micromol/L after 24 to 48 hrs by broth microdilution method; assay type: functional, organism-based; outline: as §1
Aspergillus fumigatus [21] = assay: Antifungal activity against Aspergillus fumigatus 231 after 24 hrs by broth microdilution method; assay type: functional; settings: Aspergillus fumigatus, 231, 24 h; outline: as §1
Klebsiella pneumoniae [22] = assay: Antibacterial activity against ESBL-positive Klebsiella pneumoniae J 14368/08 at 500 micromol/L after 24 to 48 hrs by broth microdilution method; assay type: functional, organism-based; outline: as §3
Candida albicans [23] = assay: Antifungal activity against Candida albicans ATCC 44859 after 48 hrs by broth microdilution method; assay type: functional; settings: ATCC 44859, 48 h; outline: as §1
Pichia kudriavzevii [24] = assay: Antifungal activity against Candida krusei E28 after 24 hrs by broth microdilution method; assay type: functional; settings: E28, 24 h; outline: as §1
[25] = test system: Trichophyton mentagrophytes; assay: Antifungal activity against Trichophyton mentagrophytes 445 after 72 hrs by broth microdilution method; assay type: functional; settings: Trichophyton mentagrophytes, 445, 72 h; outline: as §4
HepG2 = assay: Cytotoxicity against human HepG2 cells after 24 hrs by CellTiter assay; assay type: cell-based; settings: HepG2, 24 h
Outline: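 HepG2 cells (passage 27–33) in MEM with 10% FBS, L-glutamine and NEAA, seeded at 1×10^4 per well. Treated next day with compounds at 0.1–100 µM (or 0.1–25 µmol/L), triplicates, <1% DMSO, for 24 h at 37 °C, 5% CO2. MTS reagent added for 2 h, absorbance read at 490 nm. IC50 taken against untreated (100%) and 10% DMSO (0%) controls.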

[26] = test system: Staphylococcus epidermidis; assay: Antibacterial activity against Staphylococcus epidermidis H 6966/08 after 48 hrs by broth microdilution method; assay type: functional; settings: H 6966/08, 48 h; outline: as §3
[27] = test system: Mycobacterium tuberculosis; assay: Antimycobacterial activity against Mycobacterium tuberculosis H37Rv My 331/88 after 21 days; assay type: functional; settings: H37Rv My 331/88, 504 h; outline: as §2
Mycobacterium kansasii [28] = assay: Antimycobacterial activity against Mycobacterium kansasii My 235/80 after 7 days; assay type: functional; settings: My 235/80, 168 h; outline: as §2
Staphylococcus aureus [29] = assay: Antibacterial activity against Staphylococcus aureus CCM 4516/08 after 48 hrs by broth microdilution method; assay type: functional; settings: CCM 4516/08, 48 h; outline: as §3
Mycobacterium kansasii [30] = assay: Antimycobacterial activity against Mycobacterium kansasii My 235/80 after 21 days; assay type: functional; settings: My 235/80, 504 h; outline: as §2

Work on `CCOP(=O)(OCC)Oc1cc(Cl)ccc1C(=O)Nc1cccc(C(F)(F)F)c1` yielded an MIC50 (Aspergillus fumigatus [1]) greater than 500 µM, an MIC80 (Pichia kudriavzevii [2]) greater than 500 µM and an MIC50 (Lichtheimia corymbifera [3]) greater than 500 µM. It also gave an MIC80 (Candida albicans [4]) greater than 500 µM, an MIC80 (Trichosporon asahii [5]) greater than 500 µM and an MIC (Mycobacterium kansasii [6]) of 8 µM (≈ 3.61 µg/mL). For the same compound, the Activity (Nakaseomyces glabratus) was “inactive”, the MIC (Mycobacterium avium [7]) was 16 µM (≈ 7.23 µg/mL) and the MIC80 (Trichosporon asahii [8]) was greater than 500 µM. For the same compound, the MIC (Mycobacterium kansasii [9]) was 4 µM (≈ 1.81 µg/mL), the Activity (Escherichia coli) was “inactive” and the MIC (Mycobacterium avium [10]) was 16 µM (≈ 7.23 µg/mL). For the same compound, the MIC95 (Staphylococcus aureus [11]) was 31.2 µM (≈ 14.1 µg/mL), the Activity (Pseudomonas aeruginosa) was “inactive” and the MIC95 (Staphylococcus aureus [12]) was 62.5 µM (≈ 28.2 µg/mL). For the same compound, the Activity (Enterococcus sp.) was “inactive”, the MIC95 [13] was 15.6 µM (≈ 7.06 µg/mL) and the MIC (Mycobacterium kansasii [14]) was 8 µM (≈ 3.61 µg/mL). The MIC95 (Staphylococcus aureus [15]) was 31.2 µM (≈ 14.1 µg/mL), the MIC50 [16] was 31.2 µM (≈ 14.1 µg/mL) and the MIC [17] was 4 µM (≈ 1.81 µg/mL). The Activity (Klebsiella pneumoniae [18]) was “inactive”, the MIC (Mycobacterium kansasii [19]) was 4 µM (≈ 1.81 µg/mL) and the MIC50 (Lichtheimia corymbifera [20]) was greater than 500 µM. The Activity (Candida tropicalis) was “inactive”, the MIC50 (Aspergillus fumigatus [21]) was greater than 500 µM and the Activity (Klebsiella pneumoniae [22]) was “inactive”. For the same compound, the MIC80 (Candida albicans [23]) was greater than 500 µM, the MIC80 (Pichia kudriavzevii [24]) was greater than 500 µM and the MIC50 [25] was 31.2 µM (≈ 14.1 µg/mL). The IC50 (HepG2) was 3.85 µM, the MIC95 [26] was 31.2 µM (≈ 14.1 µg/mL) and the MIC [27] was 4 µM (≈ 1.81 µg/mL). The MIC (Mycobacterium kansasii [28]) was 2 µM (≈ 0.904 µg/mL), the MIC95 (Staphylococcus aureus [29]) was 62.5 µM (≈ 28.2 µg/mL) and the MIC (Mycobacterium kansasii [30]) was 4 µM (≈ 1.81 µg/mL).
